# Test results as given in ChEMBL document CHEMBL1123760, “Synthesis and oral antifungal activity of novel azolylpropanolones and related compounds” (1987).
# How the values were obtained:
# Format in all cases: functional
# Aspergillus fumigatus = assay: In vitro antifungal activity against Aspergillus fumigatus; details: Aspergillus fumigatus; read-out: MIC
# Method in brief: (§1)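 Broth microdilution MIC in Sabouraud's glucose broth; final inocula 1 × 10^5 cells/mL (yeast) or 1 × 10^5 conidia/mL (mold and dermatophyte).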
# Candida albicans [1] = assay: In vitro antifungal activity against Candida albicans; details: Candida albicans; read-out: MIC; method in brief: as §1
# Candida albicans [2] = assay: Minimum effective concentration for inhibition of pseudomycelium formation in Candida albicans; details: Candida albicans; read-out: MEC
# Method in brief: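 C. albicans KE-2 (clinical isolate) at a final 1 × 10^6 yeast cells/mL in EMEM with 20% calf serum; compounds diluted by the same microtiter system as for MICs. After incubation, wells were Giemsa-stained (5% in phosphate buffer) and read by microscope. MEC is the lowest concentration preventing typical pseudomycelium formation.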
# Mus musculus = assay: Ratio of in vivo number of survivors / total infected; design: reference not given here
# Trichophyton benhamiae = assay: In vitro antifungal activity against Trichophyton asteroides; details: Trichophyton benhamiae; read-out: MIC; method in brief: as §1
Structure (SMILES),MIC (Aspergillus fumigatus) [µg/mL],MIC (Candida albicans [1]) [µg/mL],minimal effective concentration (Candida albicans [2]) [µg/mL],No. of survivors (Mus musculus),MIC (Trichophyton benhamiae) [µg/mL]
O=C(c1ccc(F)cc1)C(O)(Cn1cncn1)c1ccccc1Cl (stereo not given),> 100,100,2.5,8,1.6
O=C(c1ccccc1Cl)C(O)(Cn1cncn1)c1ccccc1Cl (stereo not given),50,50,0.08,2,0.1
O=C1O[C@H](c2ccccc2Cl)[C@@](Cn2cncn2)(c2ccccc2Cl)O1,> 100,> 100,0.31,0,12.5
O=C(c1ccccc1Cl)C(O)(Cn1ccnc1)c1ccccc1Cl (stereo not given),> 100,> 100,2.5,2,0.1
O=C(c1ccc(Cl)cc1Cl)C(O)(Cn1ccnc1)c1ccc(Cl)cc1Cl (stereo not given),25,50,5,1,0.1
CCCCC(=O)C(O)(Cn1cncn1)c1ccc(Cl)cc1Cl (stereo not given),> 100,50,0.04,2,0.1
O=C1O[C@H](c2ccc(Cl)cc2Cl)[C@@](Cn2cncn2)(c2ccc(Cl)cc2Cl)O1,> 100,> 100,0.16,0,0.1
O=C(c1ccc(Cl)cc1Cl)C(O)(Cn1cncn1)c1ccccc1Cl (stereo not given),100,100,0.31,7,0.1
CC(C)[C@H]1OCO[C@]1(Cn1cncn1)c1ccc(Cl)cc1,100,> 100,0.04,7,0.2
CC(C)CC(=O)C(O)(Cn1cncn1)c1ccc(Cl)cc1Cl (stereo not given),100,100,0.02,0,0.1
O=C(c1ccc(Cl)cc1Cl)C(O)(Cn1cncn1)c1ccc(Cl)cc1 (stereo not given),> 100,100,0.31,8,0.1
CCCC(=O)C(O)(Cn1cncn1)c1ccc(Cl)cc1Cl (stereo not given),50,50,0.04,4,0.1
O=C1O[C@H](c2ccc(F)cc2)[C@@](Cn2cncn2)(c2ccc(Cl)cc2Cl)O1,> 100,50,0.63,7,0.1
CCCC(O)(c1ccc(F)cc1)C(O)(Cn1cncn1)c1ccc(Cl)cc1 (stereo not given),> 100,> 100,0.31,7,0.2
O=C(c1ccc(Cl)cc1Cl)[C@](O)(Cn1cncn1)c1ccc(Cl)cc1Cl,> 100,> 100,0.08,8,0.1
OC(c1ccc(Cl)cc1Cl)C(O)(Cn1ccnc1)c1ccc(Cl)cc1Cl (stereo not given),100,50,1.25,3,0.1
OC(c1ccc(Cl)cc1Cl)C(O)(Cn1cncn1)c1ccc(Cl)cc1Cl (stereo not given),> 100,100,0.08,6,0.1
OC(c1ccccc1Cl)C(O)(Cn1cncn1)c1ccc(F)cc1 (stereo not given),> 100,> 100,10,0,0.8

Structure (SMILES),MIC (Aspergillus fumigatus) [µg/mL],MIC (Candida albicans [1]) [µg/mL],minimal effective concentration (Candida albicans [2]) [µg/mL],No. of survivors (Mus musculus),MIC (Trichophyton benhamiae) [µg/mL]
O=C1O[C@H](c2ccccc2)[C@@](Cn2cncn2)(c2ccc(Cl)cc2Cl)O1,> 100,100,0.16,0,0.16
O=C(c1ccc(Cl)cc1)C(O)(Cn1ccnc1)c1ccc(Cl)cc1Cl (stereo not given),> 100,> 100,2.5,0,0.1
O=C(c1ccc(Cl)cc1Cl)[C@@](O)(Cn1cncn1)c1ccc(Cl)cc1Cl,> 100,50,1.25,1,0.1
O=C1O[C@H](c2ccc(Cl)cc2Cl)[C@@](Cn2cncn2)(c2ccc(Cl)cc2)O1,> 100,50,0.63,8,0.1
O=C(c1ccc(Cl)cc1)C(O)(Cn1cncn1)C1CCCCC1 (stereo not given),50,> 100,0.08,0,0.8
CC(C)C(=O)C(O)(Cn1cncn1)c1ccc(Cl)cc1 (stereo in doubt; 36),12.5,100,0.04,7,0.1
O=C(c1ccc(Cl)cc1Cl)C(O)(Cn1ccnc1)c1ccc(Cl)cc1 (stereo not given),25,25,2.5,0,0.1
O=C(c1ccccc1Cl)C(O)(Cn1cncn1)c1ccc(Cl)cc1Cl (stereo not given),> 100,> 100,0.04,8,0.1
O=C(c1ccccc1)C(O)(Cn1cncn1)c1ccccc1 (stereo not given),> 100,> 100,> 20,0,12.5
Cc1ccccc1C(=O)C(O)(Cn1cncn1)c1ccccc1C (stereo not given),> 100,> 100,5,0,3.1
CCCC(=O)C(O)(Cn1cncn1)c1ccc(Cl)cc1 (stereo not given),12.5,100,0.08,0,0.1
O=C(c1ccccc1)C(O)(Cn1ccnc1)c1ccc(Cl)cc1Cl (stereo not given),> 100,> 100,0.63,0,0.1
CCCC(O)(Cn1cncn1)C(=O)c1ccc(Cl)cc1Cl (stereo not given),50,> 100,1.25,1,0.4
OC(c1ccccc1Cl)C(O)(Cn1ccnc1)c1ccccc1Cl (stereo not given),100,> 100,1.25,4,0.4
CC(C)[C@H]1OC(=O)O[C@]1(Cn1cncn1)c1ccc(Cl)cc1Cl,> 100,100,0.63,8,3.1
CC(C)CC(=O)C(O)(Cn1cncn1)c1ccc(Cl)cc1 (stereo not given),50,100,0.04,0,0.1
O=S1O[C@H](c2ccc(F)cc2)[C@@](Cn2cncn2)(c2ccc(Cl)cc2Cl)O1 (stereo not given in full),50,> 100,0.04,4,0.1
CC(=O)C(O)(Cn1cncn1)c1ccc(Cl)cc1Cl (stereo not given),50,> 100,0.04,2,0.2
